Experiment [1] addresses Sterol O-acyltransferase 1 (Oryctolagus cuniculus). Nature of the experiment: In vitro inhibition of rabbit intestinal acyl coenzyme A:cholesterol acyltransferase using [1-14C]oleolyl-CoA.
For another experiment, the species on record is Rattus norvegicus. Nature of the experiment: Percent change in total cholesterol in cholic acid (0.5%)-cholesterol (1.5%)-peanut oil (5.5%)-fed rats. Type of experiment: functional. The gist of the method: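 Acute screen: rats given a single gavage dose, 50 mg/kg standard unless noted, suspended in carboxymethylcellulose plus Tween-20 in water, then a single high-fat, high-cholesterol meal (0.5% cholic acid, 1.5% cholesterol, 5.5% peanut oil). Overnight rise in plasma total cholesterol measured as % change versus control. Stomachs checked for food. ANOVA with Fisher's multiple range test, p<0.05.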

Bounds are passed on as bounds.

Regarding `CC(C)c1cccc(C(C)C)c1NC(=O)NCC(NC(=O)c1ccc2ccccc2[n+]1[O-])c1ccccc1` (stereo unspecified), 150 nM corresponded to half-maximal inhibition in experiment [1] (IC50). Besides, the Change in the experiment filed under Rattus norvegicus is -21%. Consider `CCCCCCC(=O)NC(COC(=O)Nc1c(C(C)C)cccc1C(C)C)c1ccccc1` (stereo in doubt; 34a(-)), for which the IC50 in experiment [1] worked out at 570 nM. In the experiment filed under Rattus norvegicus, the Change is reported as -2%. In experiment [1], `CCCCCCCCCC(=O)NC(CNC(=O)Oc1c(C(C)C)cccc1C(C)C)c1ccccc1` (racemic) registered an IC50 of 760 nM. In the experiment listed under Rattus norvegicus, the Change is on record as 25%.

In turn, `COc1ccc(CNC(CNC(=O)Nc2c(C(C)C)cccc2C(C)C)C(C)C)cc1` (single isomer, unassigned; (-)) came in with an IC50 in experiment [1] of 80 nM. Also, the Change in the experiment filed under Rattus norvegicus is listed as -41%. Consider `CC(C)c1cccc(C(C)C)c1NC(=O)NCC(NCc1cccc([N+](=O)[O-])c1)c1ccccc1` (single isomer, unassigned; (-)), for which half-maximal inhibition in experiment [1] (IC50) was put at 45 nM. Further, the Change in the experiment listed under Rattus norvegicus is given as -32%. Take `CC(C)c1cccc(C(C)C)c1NC(=O)NCC(NCc1ccc(N(C)C)cc1)c1ccccc1` (stereo in doubt; 9n(+)): half-maximal inhibition in experiment [1] (IC50) required 60 nM. In addition, in the experiment listed under Rattus norvegicus, the Change is -56%. The compound `CC(C)c1cccc(C(C)C)c1NC(=O)NCC(NC(=O)c1cnccn1)c1ccccc1` (stereo unspecified) came in with an IC50 in experiment [1] of 440 nM. Moreover, the Change in the experiment filed under Rattus norvegicus is on record as -19%. With `CC(C)c1cccc(C(C)C)c1NC(=O)NCC(NCc1ccccc1)c1ccccc1` (stereo in doubt; 9k(+)), the IC50 in experiment [1] worked out at 53 nM. Also, the Change in the experiment listed under Rattus norvegicus was -41%.

The compound `CC(C)c1cccc(C(C)C)c1NC(=O)NCC(NCc1ccco1)c1ccccc1` (single isomer, unassigned; (-)) showed an IC50 in experiment [1] of 48 nM. In addition, the Change in the experiment filed under Rattus norvegicus was -18%. For the compound `CC(C)c1cccc(C(C)C)c1NC(=O)NCC(NCc1cccs1)c1ccccc1` (single isomer, unassigned; (+)), in experiment [1], 51 nM corresponded to half-maximal inhibition (IC50). Also, in the experiment listed under Rattus norvegicus, the Change is given as -19%. Taken in the same sequence, the figures for `CCCCC(=O)NCC(CNC(=O)Nc1c(C(C)C)cccc1C(C)C)c1ccccc1` (stereo unspecified) were 610 nM and -6%.

With `CCCCCCC(=O)NC(COC(=O)Nc1c(C(C)C)cccc1C(C)C)c1ccccc1` (single isomer, unassigned; (+)), the IC50 in experiment [1] was found to be 5100 nM. Consider `CCCCCCCCCCCC(=O)NC(CNC(=O)Nc1c(C(C)C)cccc1C(C)C)c1ccccc1` (stereo unspecified), for which, in experiment [1], the IC50 was found to be 77 nM. In addition, the Change in the experiment filed under Rattus norvegicus was -16%.

Turning to `COc1ccc(C(=O)NC(C)(CNC(=O)Nc2c(C(C)C)cccc2C(C)C)c2ccccn2)cc1` (racemic), the IC50 in experiment [1] was 610 nM. Besides, the Change in the experiment listed under Rattus norvegicus is reported as -23%. Compound `CC(C)c1cccc(C(C)C)c1NC(=O)NCC(NC(=O)c1ccco1)c1ccccc1` (stereo unspecified) showed an IC50 in experiment [1] of 440 nM. Besides, in the experiment listed under Rattus norvegicus, the Change is on record as -37%. For the compound `COc1ccc(CNC(CCSC)CNC(=O)Nc2c(C(C)C)cccc2C(C)C)cc1` (single isomer, unassigned; (+)), in experiment [1], 490 nM corresponded to half-maximal inhibition (IC50). Further, in the experiment filed under Rattus norvegicus, the Change was -31%.

Turning to `CCCC(CCC)(CNC(=O)Nc1c(C(C)C)cccc1C(C)C)NC(=O)c1ccc(OC)cc1`, the IC50 in experiment [1] is 90 nM. In addition, in the experiment listed under Rattus norvegicus, the Change is -25%.

For the compound `CCCCC(=O)NC(CNC(=O)Nc1c(C(C)C)cccc1C(C)C)c1ccccc1` (stereo unspecified), the IC50 in experiment [1] stood at 430 nM. In addition, the Change in the experiment filed under Rattus norvegicus is reported as -8%.

Take `CC(C)c1cccc(C(C)C)c1NC(=O)NCC(NCc1ccncc1)c1ccccc1` (single isomer, unassigned; (+)): in experiment [1], half-maximal inhibition (IC50) was put at 1200 nM. For the same compound, in the experiment filed under Rattus norvegicus, the Change is -19%. `CC(C)c1cccc(C(C)C)c1NC(=O)NCC(NC(=O)c1cc2ccccc2[nH]1)c1ccccc1` (stereo unspecified) came in with a 50% inhibitory concentration (IC50) in experiment [1] of 2300 nM. Moreover, in the experiment filed under Rattus norvegicus, the Change is given as -3%. In experiment [1], `CCCCCCNC(CNC(=O)Nc1c(C(C)C)cccc1C(C)C)c1ccccc1` (racemic) gave an IC50 of 49 nM. Further, in the experiment listed under Rattus norvegicus, the Change is given as -41%. Turning to `CC(C)c1cccc(C(C)C)c1NC(=O)NCC(NCc1cccnc1)c1ccccc1` (stereo unspecified), the IC50 in experiment [1] amounted to 370 nM. For the same compound, the Change in the experiment listed under Rattus norvegicus is -26%. For the compound `CC(C)c1cccc(C(C)C)c1NC(=O)NCC(NCC1CC1)c1ccccc1` (single isomer, unassigned; (-)), in experiment [1], the IC50 turned out to be 64 nM. In the experiment listed under Rattus norvegicus, the Change is -51%. In experiment [1], `CC(C)c1cccc(C(C)C)c1NC(=O)NCC(NC(=O)CCCCCBr)c1ccccc1` (stereo unspecified) had an IC50 of 380 nM. Also, the Change in the experiment listed under Rattus norvegicus is -36%. In experiment [1], `CC(C)c1cccc(C(C)C)c1OC(=O)NCC(NC(=O)OC(C)(C)C)c1ccccc1` (single isomer, unassigned; (-)) had an IC50 of 430 nM. Further, the Change in the experiment filed under Rattus norvegicus was determined as 20%. On to `CC(C)c1cccc(C(C)C)c1NC(=O)NCC(NC(=O)c1ccncc1)c1ccccc1` (stereo unspecified), for which, in experiment [1], the IC50 was determined as 3200 nM. In the experiment filed under Rattus norvegicus, the Change is -12%.

Compound `COc1ccc(CNC(CNC(=O)Nc2c(C(C)C)cccc2C(C)C)c2ccccc2)cc1` (racemic) returned an IC50 in experiment [1] of 48 nM. Moreover, the Change in the experiment listed under Rattus norvegicus was -54%. As to `CC(C)c1cccc(C(C)C)c1NC(=O)OCC(NCc1ccc(N(C)C)cc1)c1ccccc1.Cl` (stereo unspecified), the Change in the experiment filed under Rattus norvegicus is -23%. As for `CC(C)c1cccc(C(C)C)c1NC(=O)NCC(CN(C)Cc1ccccc1)c1ccccc1` (stereo unspecified), in experiment [1], the IC50 was over 10000 nM. In the case of `COc1ccccc1CNC(CNC(=O)Nc1c(C(C)C)cccc1C(C)C)c1ccccc1` (single isomer, unassigned; (-)), the IC50 in experiment [1] was found to be 45 nM. The Change in the experiment listed under Rattus norvegicus is recorded as -23%.

For the compound `CC(C)c1cccc(C(C)C)c1NC(=O)NCC(CNC(=O)c1ccccn1)c1ccccc1` (stereo unspecified), the IC50 in experiment [1] was 300 nM. The Change in the experiment filed under Rattus norvegicus was -7%. The compound `CCCCCCCCCCCC(=O)NC(CNC(=O)Oc1c(C(C)C)cccc1C(C)C)c1ccccc1` (single isomer, unassigned; (-)) returned a 50% inhibitory concentration (IC50) in experiment [1] of 51 nM. Besides, the Change in the experiment listed under Rattus norvegicus turned out to be 25%. Taken in the same sequence, the figures for `CC(C)c1cccc(C(C)C)c1NC(=O)NCC(CNCc1ccccc1)c1ccccc1` (stereo unspecified) were 160 nM and -46%. For `COc1ccc(C(=O)NC(C)(C)CNC(=O)Nc2c(C(C)C)cccc2C(C)C)cc1`, in the experiment filed under Rattus norvegicus, the Change is -9%.

As for `CC(C)c1cccc(C(C)C)c1NC(=O)NCC(NCc1ccccc1)c1ccccc1` (racemic), the IC50 in experiment [1] was found to be 51 nM. Moreover, in the experiment listed under Rattus norvegicus, the Change is recorded as -36%. Regarding `CC(C)c1cccc(C(C)C)c1NC(=O)NCC(NC(=O)c1ccc(C(F)(F)F)cc1)c1ccccc1` (stereo unspecified), the IC50 in experiment [1] was 510 nM. Further, the Change in the experiment listed under Rattus norvegicus is on record as -9%. Taken in the same sequence, the figures for `COc1ccc(CNC(CNC(=O)Nc2c(C(C)C)cccc2C(C)C)c2ccccc2)cc1` (single isomer, unassigned; (-)) were 39 nM and -45%. Take `CC(C)c1cccc(C(C)C)c1NC(=O)NCC(NC(=O)c1ccc2ccccc2n1)c1ccccc1` (stereo unspecified): the IC50 in experiment [1] came out at 150 nM. Besides, the Change in the experiment listed under Rattus norvegicus is reported as -31%. Compound `CC(C)c1cccc(C(C)C)c1NC(=O)NCC(NC(=O)CCCCCN(CCO)CCO)c1ccccc1` (stereo unspecified) displayed an IC50 in experiment [1] of 2800 nM. Also, the Change in the experiment filed under Rattus norvegicus is -4%. In experiment [1], `CC(C)c1cccc(C(C)C)c1NC(=O)NCC(NC(=O)c1ccccn1)c1ccccc1` (stereo unspecified) gave an IC50 of 80 nM. The Change in the experiment filed under Rattus norvegicus was -24%.

As to `CC(C)c1cccc(C(C)C)c1NC(=O)NCC(NCc1ccccc1)c1ccccc1` (single isomer, unassigned; (-)), in experiment [1], the IC50 came to 33 nM. For the same compound, in the experiment listed under Rattus norvegicus, the Change was -29%. In the case of `COc1ccc(CNC(CNC(=O)Nc2c(C(C)C)cccc2C(C)C)CC(C)C)cc1` (stereo unspecified), in experiment [1], the IC50 was 50 nM. Moreover, in the experiment filed under Rattus norvegicus, the Change is -32%. As to `COc1ccc(CNC(CNC(=O)Nc2c(C(C)C)cccc2C(C)C)Cc2ccccc2)cc1` (single isomer, unassigned; (-)), in experiment [1], the IC50 was found to be 270 nM. The Change in the experiment filed under Rattus norvegicus is -30%. Take `Cc1ccc(C(=O)NC(CNC(=O)Nc2c(C(C)C)cccc2C(C)C)c2ccccc2)cc1` (stereo unspecified): in experiment [1], inhibition was half-maximal at 350 nM (IC50). For the same compound, in the experiment filed under Rattus norvegicus, the Change is recorded as -1%. In experiment [1], `CC(C)c1cccc(C(C)C)c1NC(=O)NCC(CN(Cc1ccccc1)Cc1ccccc1)c1ccccc1` (stereo unspecified) had an IC50 of 7600 nM. As for `CCCCCCCNC(CNC(=O)Nc1c(C(C)C)cccc1C(C)C)c1ccccc1` (racemic), in experiment [1], the IC50 stood at 110 nM. Besides, in the experiment listed under Rattus norvegicus, the Change is -25%. Regarding `COc1ccc(C(=O)NC(CNC(=O)Nc2c(C(C)C)cccc2C(C)C)c2ccccc2)cc1` (stereo unspecified), in experiment [1], the IC50 came out at 330 nM. For the same compound, the Change in the experiment filed under Rattus norvegicus is reported as -7%. Take `CC(C)c1cccc(C(C)C)c1NC(=O)NCC(NCc1ccccn1)c1ccccc1` (stereo unspecified): in experiment [1], inhibition was half-maximal at 140 nM (IC50). In addition, in the experiment filed under Rattus norvegicus, the Change is recorded as -15%. In turn, `CCCCCCCCCCCC(=O)NC(COC(=O)Nc1c(C(C)C)cccc1C(C)C)c1ccccc1` (stereo unspecified) registered an IC50 in experiment [1] of 200 nM. In addition, the Change in the experiment filed under Rattus norvegicus is -16%. In turn, `CC(C)c1cccc(C(C)C)c1NC(=O)NCC(NCc1ccc(O)c(CN(C)C)c1)c1ccccc1` (single isomer, unassigned; (-)) showed an IC50 in experiment [1] of 490 nM. In addition, in the experiment listed under Rattus norvegicus, the Change was -46%. Take `COc1ccc(C(=O)NC(CNC(=O)Nc2c(C(C)C)cccc2C(C)C)C2CCCCC2)cc1` (racemic): the midpoint of inhibition in experiment [1], the IC50, lay at 250 nM. Also, the Change in the experiment listed under Rattus norvegicus is on record as -15%. `CCCCCCCCCCCCCCCCCCNC(CNC(=O)Nc1c(C(C)C)cccc1C(C)C)c1ccccc1` (racemic) registered an IC50 in experiment [1] of 230 nM. The Change in the experiment filed under Rattus norvegicus was -3%. Turning to `CCCCCCCCCCC(C)(C)C(=O)Nc1c(OC)cc(OC)cc1OC` [CL-976], the Change in the experiment listed under Rattus norvegicus was -44%. For `CCCCCCCCCC(=O)NC(CNC(=O)Nc1c(C(C)C)cccc1C(C)C)c1ccccc1` (stereo unspecified), the IC50 in experiment [1] was determined as 590 nM. In addition, in the experiment listed under Rattus norvegicus, the Change is -29%. Taken in the same sequence, the figures for `CC(C)c1cccc(C(C)C)c1NC(=O)NCC(NC(=O)c1cccc2ccccc12)c1ccccc1` (stereo unspecified) were 970 nM and -14%. For `CC(C)c1cccc(C(C)C)c1NC(=O)NC(CNC(=O)c1ccccc1)c1ccccc1` (stereo unspecified), half-maximal inhibition in experiment [1] (IC50) required 3600 nM. In the case of `CC(C)c1cccc(C(C)C)c1NC(=O)OCC(NC(=O)OC(C)(C)C)c1ccccc1` (stereo unspecified), the IC50 in experiment [1] is 2500 nM.

In general, IC50 refers to the concentration that gives 50% inhibition. Read a low IC50 as higher potency.
